PMC3962784 (Journal of medicinal chemistry, 2013)

What was measured:
papain = target: T1, papain (Carica papaya, UniProt P00784); assay: Papain inhibition kinetics, Suc-LLVY-AMC progress curves; type: biochemical; conditions: for Papain ki: inhibition rate constant; for Papain ki/Ki: mean ± S.D. of triplicate; for Papain rel (ki/Ki calculated relative to E-64): E-64 = 1
T1 sequence (P00784 134-345): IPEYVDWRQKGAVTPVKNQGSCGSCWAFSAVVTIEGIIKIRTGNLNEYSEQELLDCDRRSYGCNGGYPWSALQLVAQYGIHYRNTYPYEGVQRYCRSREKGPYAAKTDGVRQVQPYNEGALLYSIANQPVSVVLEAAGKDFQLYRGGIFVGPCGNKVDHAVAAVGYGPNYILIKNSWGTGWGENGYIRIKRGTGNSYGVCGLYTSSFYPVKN
How it was run: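 Papain (236 pM) in 100 mM NaCl, 50 mM HEPES pH 7.6, 1 mM TCEP with 30 µM Suc-LLVY-AMC and inhibitor at 0.5–50 µM, 30 °C. Organic solvent (acetonitrile/DMSO 1:1) stayed below 2%. AMC release was followed over time at Ex/Em 346/444 nm. Constants came from varied enzyme and inhibitor concentrations, and selectivity from ki/Ki with E-64 as 1.0. Triplicates.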

[1] = target: T2, full length Cal1 (full length porcine calpain) (Sus scrofa, UniProt P35750); assay: Calpain inhibition kinetics, Suc-LLVY-AMC progress curves; type: biochemical; conditions: for Calpain1 ki: inhibition rate constant; for Calpain1 ki / Calpain1 ki/Ki: full length Cal1; for Calpain1 ki/Ki: mean ± S.D. of triplicate; for 10^2 × ki/Ki Cal1 / ki/Ki papain: selectivity ratio Cal1 over papain; for Calpain1 rel (ki/Ki calculated relative to E-64): E-64 = 1; for Relative selectivity for inhibition of Cal1 over papain (in words): assessed using ki/Ki
T2 sequence (P35750 1-714): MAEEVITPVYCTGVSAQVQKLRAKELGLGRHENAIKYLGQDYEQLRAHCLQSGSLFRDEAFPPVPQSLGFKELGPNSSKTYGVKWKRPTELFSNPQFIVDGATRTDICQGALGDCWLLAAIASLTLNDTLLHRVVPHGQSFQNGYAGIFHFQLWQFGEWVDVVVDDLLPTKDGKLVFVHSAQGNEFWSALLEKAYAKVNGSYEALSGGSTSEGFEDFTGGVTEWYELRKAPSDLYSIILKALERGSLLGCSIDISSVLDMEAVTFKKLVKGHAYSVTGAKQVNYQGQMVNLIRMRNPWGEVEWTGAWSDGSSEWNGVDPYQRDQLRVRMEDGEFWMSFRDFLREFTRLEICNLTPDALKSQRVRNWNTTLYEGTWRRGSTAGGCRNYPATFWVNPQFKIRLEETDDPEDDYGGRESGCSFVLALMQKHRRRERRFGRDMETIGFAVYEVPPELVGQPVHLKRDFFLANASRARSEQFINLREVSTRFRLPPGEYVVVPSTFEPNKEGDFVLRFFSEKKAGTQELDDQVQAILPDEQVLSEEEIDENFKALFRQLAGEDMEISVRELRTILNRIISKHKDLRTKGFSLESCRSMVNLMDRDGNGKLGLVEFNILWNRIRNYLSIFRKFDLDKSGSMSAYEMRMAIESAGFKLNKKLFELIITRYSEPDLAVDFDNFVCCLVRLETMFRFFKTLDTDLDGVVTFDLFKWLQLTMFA
T2 sequence (P04574 1-266 partner): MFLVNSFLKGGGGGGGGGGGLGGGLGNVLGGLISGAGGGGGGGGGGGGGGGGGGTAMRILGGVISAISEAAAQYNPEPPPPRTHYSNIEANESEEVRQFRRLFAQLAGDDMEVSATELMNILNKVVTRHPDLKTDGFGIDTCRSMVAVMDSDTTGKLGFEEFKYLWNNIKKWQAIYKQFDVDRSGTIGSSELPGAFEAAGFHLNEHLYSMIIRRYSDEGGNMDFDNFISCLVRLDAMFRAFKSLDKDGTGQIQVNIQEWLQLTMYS

[2] = target: recombinant rat Cal1cat (Cal1 catalytic domain) active site Cys (Rattus norvegicus, UniProt P97571); assay: LC-MS/MS examination of inhibitor modified Cal1cat active site; type: binding; conditions: co-incubation of Cal1cat (1 μM) with E-64 and 22a, both 5 μM
Sequence of recombinant rat Cal1cat (Cal1 catalytic domain) active site Cys (P97571 55-354 limits assumed): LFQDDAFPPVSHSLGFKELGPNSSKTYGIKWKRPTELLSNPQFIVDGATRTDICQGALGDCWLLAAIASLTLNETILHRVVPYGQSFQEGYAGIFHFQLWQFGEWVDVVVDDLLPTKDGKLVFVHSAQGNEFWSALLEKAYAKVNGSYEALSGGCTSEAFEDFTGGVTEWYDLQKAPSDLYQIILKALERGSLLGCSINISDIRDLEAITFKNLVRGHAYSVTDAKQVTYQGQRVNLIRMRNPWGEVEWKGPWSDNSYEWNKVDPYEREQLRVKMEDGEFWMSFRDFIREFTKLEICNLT
How it was run: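 Recombinant rat Cal1cat from E. coli (1 μM), activated with CaCl2 (10 mM), co-incubated 20 min with both inhibitors at 5 μM each. Quenched with EDTA, run on SDS-PAGE; band excised, alkylated in-gel with IAA (100 mM, 60 min), trypsin-digested. Ion-trap LC-MS/MS, reverse-phase column, ACN/water with 0.1% formic acid. Semiquantitative EIC of modified peptides against non-active-site IAA-capped peptide internal standard.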

Compound	Papain ki (papain) [s⁻¹]	Calpain1 ki [1] [s⁻¹]	Competitive modification of Cal1cat active site [2]	Papain ki/Ki (papain) [×l0^−4s^−1M^−1]	Calpain1 ki/Ki [1] [×l0^−4 s^−1M^−1]	10^2 × ki/Ki Cal1 / ki/Ki papain [1]	Papain rel (ki/Ki calculated relative to E-64) (papain)	Calpain1 rel (ki/Ki calculated relative to E-64) [1]	Relative selectivity for inhibition of Cal1 over papain (in words) [1]
CC(C)C[C@H](NC(=O)[C@H]1O[C@@H]1C(=O)O)C(=O)Nc1nc(-c2ccc(F)cc2)cs1 [22a, (2S,3S)-3-((S)-1-(4-(4-fluorophenyl)thiazol-2-ylamino)-4-methyl-1-oxopentan-2-ylcarbamoyl)oxirane-2-carboxylic acid]	17.1	0.16	relatively greater modification by 22a						
CC(C)C[C@H](NC(=O)[C@H]1O[C@@H]1C(=O)O)C(=O)NCCCCN=C(N)N [E-64, L-trans-epoxysuccinyl-leucylamido(4-guanidino)butane, reference compound]	28.6	0.12		563 ± 52	3.02±0.15	0.54			
O=C(Nc1nc(-c2ccc(F)cc2)cs1)[C@H](Cc1cscn1)NC(=O)[C@H]1O[C@@H]1C(=O)O [compound 31, 3-((S)-1-(4-(4-fluorophenyl)thiazol-2-ylamino)-1-oxo-3-(thiazol-4-yl)propan-2-ylcarbamoyl)oxirane-2-carboxylic acid]	14.8	0.08		279 ± 47	2.96±0.14	1.06	0.50	0.98	show Cal1 selectivity
C#Cc1ccc(-c2csc(NC(=O)[C@H](Cc3cscn3)NC(=O)[C@H]3O[C@@H]3C(=O)O)n2)cc1 [compound 32, (2S,3S)-3-((S)-1-(4-(4-ethynylphenyl)thiazol-2-ylamino)-1-oxo-3-(thiazol-4-yl)propan-2-ylcarbamoyl)oxirane-2-carboxylic acid]	21.6	0.14		223 ± 2.4	3.89±0.41	1.74	0.40	1.3	show Cal1 selectivity
O=C(NCc1cn(-c2ccc(F)cc2)nn1)[C@H](Cc1cscn1)NC(=O)[C@H]1O[C@@H]1C(=O)O [compound 36, (2S,3S)-3-((S)-1-((1-(4-fluorophenyl)-1H-1,2,3-triazol-4-yl)methylamino)-1-oxo-3-(thiazol-4-yl)propan-2-ylcarbamoyl)oxirane-2-carboxylic acid]	12.7	0.10		66.2 ±7.4	3.31±0.32	5.0	0.12	1.1	show Cal1 selectivity
